Results published in ChEMBL document CHEMBL2010801, “Semisynthesis and antimicrobial activity of novel guttiferone-A derivatives” (Bioorg Med Chem, 2012).
Converted amounts (≈) assume the structure as drawn. The source made the active and inactive calls. The calls are words filed in the database; no cut-off is given here.

Key:
[1] = tested on: Staphylococcus aureus; assay: Antimicrobial activity against Staphylococcus aureus ATCC 6538 after 24 hrs by broth microdilution method; assay type: functional; settings: for MIC50: read-out: MIC50
How it was run: (§1)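 Microplate broth microdilution with a serial dilution series of compounds, using chloramphenicol as the antibacterial control. Bacterial plates were incubated at 35 °C for 24 h.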

[2] = tested on: Staphylococcus epidermidis; assay: Antimicrobial activity against Staphylococcus epidermidis ATCC 12228 after 24 hrs by broth microdilution method; assay type: functional; how it was run: as §1
[3] = tested on: Bacillus cereus; assay: Antimicrobial activity against Bacillus cereus ATCC 11778 after 24 hrs by broth microdilution method; assay type: functional; settings: for MIC: read-out: MIC100; how it was run: as §1
[4] = tested on: Pseudomonas aeruginosa; assay: Antimicrobial activity against Pseudomonas aeruginosa ATCC 9027 after 24 hrs by broth microdilution method; assay type: functional; how it was run: as §1
[5] = tested on: Salmonella typhimurium; assay: Antimicrobial activity against Salmonella typhimurium ATCC 14028 after 24 hrs by broth microdilution method; assay type: functional; how it was run: as §1
[6] = tested on: Escherichia coli; assay: Antimicrobial activity against Escherichia coli ATCC 25922 after 24 hrs by broth microdilution method; assay type: functional; settings: for MIC50: ATCC 25922, 24 h; how it was run: as §1
[7] = tested on: Proteus mirabilis; assay: Antimicrobial activity against Proteus mirabilis ATCC 25933 after 24 hrs by broth microdilution method; assay type: functional; how it was run: as §1
[8] = tested on: Candida albicans; assay: Antifungal activity against Candida albicans ATCC 09548 after 24 hrs by broth microdilution method; assay type: functional
How it was run: (§2)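 Broth microdilution in microplates with a serial dilution series of compounds. Amphotericin B served as the fungicidal control and fluconazole as the fungistatic control. Yeast plates were incubated at 37 °C for 24 h.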

[9] = tested on: Pichia kudriavzevii; assay: Antifungal activity against Candida krusei ATCC 6258 after 24 hrs by broth microdilution method; assay type: functional; how it was run: as §2
[10] = tested on: Candida parapsilosis; assay: Antifungal activity against Candida parapsilosis ATCC 69548 after 24 hrs by broth microdilution method; assay type: functional; how it was run: as §2
[11] = tested on: Nakaseomyces glabratus; assay: Antifungal activity against Candida glabrata ATCC 90030 after 24 hrs by broth microdilution method; assay type: functional; how it was run: as §2
[12] = tested on: Candida tropicalis; assay: Antifungal activity against Candida tropicalis ATCC 750 after 24 hrs by broth microdilution method; assay type: functional; how it was run: as §2
[13] = tested on: Cryptococcus neoformans; assay: Antifungal activity against Cryptococcus neoformans ATCC 90012 after 24 hrs by broth microdilution method; assay type: functional; settings: for MIC: read-out: MIC100; how it was run: as §2
[14] = tested on: Trichophyton tonsurans; assay: Antifungal activity against Trichophyton tonsurans after 48 hrs by broth microdilution method; assay type: functional; settings: for MIC: read-out: MIC100
How it was run: (§3)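 Broth microdilution against filamentous fungi with serially diluted compounds. Amphotericin B (fungicidal) and fluconazole (fungistatic) were run as controls. Plates were incubated at 30 °C for 48 h.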

[15] = tested on: Nannizzia gypsea; assay: Antifungal activity against Microsporum gypseum after 48 hrs by broth microdilution method; assay type: functional; how it was run: as §3
[16] = Cytotoxicity against human PBMC after 48 hrs by MTT assay; assay type: cell-based; settings: PBMC (peripheral blood mononuclear cells)
How it was run: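 Normal human PBMC from healthy volunteers were isolated by Ficoll-Hypaque density gradient and seeded at 2.4 × 10⁶ cells/mL. Compounds were added at 100 to 0.06 and cells held 48 h at 37 °C, 5% CO₂. MTT was then added for 4 h, formazan dissolved in DMSO and A560 read. Untreated cells were taken as 100% viability. CC50 was obtained by linear regression.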

[17] = tested on: Staphylococcus aureus; assay: Ratio of MIC100 for chloramphenicol to MIC100 of compound for Staphylococcus aureus ATCC 6538 after 24 hrs by broth microdilution method; assay type: functional
[18] = Salmonella enterica subsp. enterica serovar Typhimurium
[19] = ATCC 90012, 24 h, read-out: MIC50

Row | Structure (SMILES) | MIC50 ([1]; ATCC 6538, 24 h) [µM] | MIC50 [2] | MIC100 [2] | MIC ([3]; ATCC 11778, 24 h) [µM] | MIC50 [4] | MIC100 [4] | MIC100 [5, 18] | MIC100 [6] | MIC50 [6] [µM] | MIC100 [7] | MIC50 [8] | MIC100 [8] | MIC100 [9] | MIC50 [10] | MIC100 [10] | MIC100 [11] | MIC50 [12] | MIC100 [12] | MIC50 [13, 19] [µM] | MIC50 [15] | also measured
1 | CC(=O)Oc1ccc(C(=O)C2=C(O)[C@]3(CC=C(C)C)C[C@H](CC=C(C)C)[C@@](C)(CCC=C(C)C)[C@](CC=C(C)C)(C2=O)C3=O)cc1OC(C)=O | 56 (≈ 38.5 µg/mL) | inactive | inactive | 0.227 (≈ 0.156 µg/mL) | inactive | inactive | inactive | inactive | 1820 (≈ 1250 µg/mL) | inactive | inactive | inactive | inactive | inactive | inactive | inactive | inactive | inactive | 56 (≈ 38.5 µg/mL) | inactive | MIC ([1]; ATCC 6538, 24 h, read-out: MIC100): 3.64 µM (≈ 2.5 µg/mL); MIC50 [3]: inactive; MIC50 [5, 18]: inactive; MIC50 [7]: inactive; MIC50 ([9]; ATCC 6258, 24 h, read-out: MIC50): 3640 µM (≈ 2500 µg/mL); MIC ([13]; ATCC 90012, 24 h): 3.64 µM (≈ 2.5 µg/mL); MIC [14]: 3640 µM (≈ 2500 µg/mL); CC50 at 48 h [16]: 114 µM; Ratio [17]: 3.31
2 | C[C@@H]1[C@H](O)[C@@H](C)/C=C/C=C/C=C/C=C/C=C/C=C/C=C/[C@H](O[C@@H]2O[C@H](C)[C@@H](O)[C@H](N)[C@@H]2O)C[C@@H]2O[C@](O)(C[C@@H](O)C[C@@H](O)[C@H](O)CC[C@@H](O)C[C@@H](O)CC(=O)O[C@H]1C)C[C@H](O)[C@H]2C(=O)O [AMPHOTERICIN B] | – | – | – | – | – | – | – | – | – | – | – | – | – | inactive | – | – | inactive | – | – | inactive | MIC ([8]; ATCC 09548, 24 h, read-out: MIC100): 0.54 µM (≈ 0.499 µg/mL); MIC50 [9]: inactive; MIC ([9]; ATCC 6258, 24 h, read-out: MIC100): 1.08 µM (≈ 0.998 µg/mL); MIC ([10]; Lodderomyces parapsilosis, ATCC 69548, 24 h, read-out: MIC100): 0.54 µM (≈ 0.499 µg/mL); MIC50 [11]: inactive; MIC ([11]; ATCC 90030, 24 h, read-out: MIC100): 0.54 µM (≈ 0.499 µg/mL); MIC ([12]; ATCC 750, 24 h, read-out: MIC100): 1.08 µM (≈ 0.998 µg/mL); MIC50 [13]: inactive; MIC ([13]; ATCC 90012, 24 h): 1.08 µM (≈ 0.998 µg/mL); MIC50 [14]: inactive; MIC [14]: 540 µM (≈ 499 µg/mL)
3 | CC(C)=CCC[C@]1(C)[C@@H](CC=C(C)C)C[C@@]2(CC=C(C)C)C(=O)C(C(=O)c3ccc(OC(=O)c4ccc(Cl)cc4)c(OC(=O)c4ccc(Cl)cc4)c3)=C(O)[C@]1(CC=C(C)C)C2=O | 177 (≈ 156 µg/mL) | inactive | inactive | 45.5 (≈ 40 µg/mL) | inactive | inactive | inactive | inactive | 44 (≈ 38.7 µg/mL) | inactive | inactive | inactive | inactive | inactive | inactive | inactive | inactive | inactive | – | inactive | MIC100 [1]: inactive; MIC50 ([3]; ATCC 11778, 24 h): 354 µM (≈ 312 µg/mL); MIC50 ([5]; Salmonella enterica, ATCC 14028, 24 h, read-out: MIC50): 44 µM (≈ 38.7 µg/mL); MIC50 [9]: inactive; MIC50 [11]: inactive; MIC100 [13]: inactive; MIC50 ([13]; ATCC 90012, 24 h): 45.5 µM (≈ 40 µg/mL); MIC50 [14]: inactive; MIC100 [14]: inactive; MIC100 [15]: inactive; CC50 at 48 h [16]: > 114 µM
4 | OC(Cn1cncn1)(Cn1cncn1)c1ccc(F)cc1F [FLUCONAZOLE] | – | – | – | – | – | – | – | – | – | – | – | inactive | inactive | – | inactive | inactive | – | – | 6530 (≈ 2000 µg/mL) | – | MIC50 ([12]; ATCC 750, 24 h): 3260 µM (≈ 998 µg/mL)
